From ChEMBL document CHEMBL4152256, “Structure-activity relationship of new antimalarial 1-aryl-3-susbtituted propanol derivatives: Synthesis, preliminary toxicity profiling, parasite life cycle stage studies, target exploration, and targeted delivery” (Eur J Med Chem, 2018)

Legend:
Plasmodium falciparum [1] = experiment: Antiplasmodial activity against multidrug-resistant Plasmodium falciparum FCR-3 by [3H]-hypoxanthine incorporation assay; format: functional, organism-based, FCR-3/Gambia; conditions: Plasmodium falciparum, FCR-3/Gambia
Outline: (§1)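 Blood-stage P. falciparum 3D7 and FCR-3 were tested by a modified [3H]-hypoxanthine incorporation assay. Chloroquine was the reference in all runs.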

Plasmodium falciparum [2] = experiment: Antiplasmodial activity against chloroquine-sensitive Plasmodium falciparum 3D7 by [3H]-hypoxanthine incorporation assay; format: functional, organism-based; conditions: Plasmodium falciparum, 3D7; outline: as §1
[3] = Cytotoxicity against human HepG2A16 cells by MTT assay; format: cell-based; conditions: HepG2A16 cells
Outline: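 MTT viability assay on HepG2-A16 cells, giving CC50 values.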

[4] = Selectivity index, ratio of CC50 for human HepG2A16 cells by MTT assay to IC50 for multidrug-resistant Plasmodium falciparum FCR-3; format: toxicity; conditions: HepG2A16 cells, read-out: Ratio CC50/IC50
Outline: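 HepG2-A16 human hepatoma cells were tested by MTT viability assay to give CC50. Blood-stage activity was measured against the multidrug-resistant P. falciparum FCR-3 strain by [3H]-hypoxanthine incorporation to give IC50. SI = CC50 HepG2 / FCR-3 IC50.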

[5] = Genotoxicity in Salmonella typhimurium TA1535 harboring pSK1002 assessed as survival at 0.125 mg/ml in absence of Sprague-Dawley rat liver S9 fraction after by SOS/umu assay relative to control; format: toxicity, organism-based; conditions: salmonella enterica subsp. enterica serovar typhimurium, read-out: Survival
[6] = Genotoxicity in Salmonella typhimurium TA1535 harboring pSK1002 assessed as umu gene induction at 0.125 mg/ml in absence of Sprague-Dawley rat liver S9 fraction after by SOS/umu assay relative to control; format: toxicity, organism-based; conditions: salmonella enterica subsp. enterica serovar typhimurium, read-out: FC
[7] = Genotoxicity in Salmonella typhimurium TA1535 harboring pSK1002 assessed as survival at 0.125 mg/ml in presence of Sprague-Dawley rat liver S9 fraction after by SOS/umu assay relative to control; format: toxicity, organism-based; conditions: salmonella enterica subsp. enterica serovar typhimurium, read-out: Survival
[8] = Genotoxicity in Salmonella typhimurium TA1535 harboring pSK1002 assessed as umu gene induction at 0.125 mg/ml in presence of Sprague-Dawley rat liver S9 fraction after by SOS/umu assay relative to control; format: toxicity, organism-based; conditions: salmonella enterica subsp. enterica serovar typhimurium, read-out: FC
[9] = Genotoxicity in Salmonella typhimurium TA1535 harboring pSK1002 assessed as survival at 0.063 mg/ml in absence of Sprague-Dawley rat liver S9 fraction after by SOS/umu assay relative to control; format: toxicity, organism-based; conditions: salmonella enterica subsp. enterica serovar typhimurium, read-out: Survival
[10] = Genotoxicity in Salmonella typhimurium TA1535 harboring pSK1002 assessed as umu gene induction at 0.063 mg/ml in absence of Sprague-Dawley rat liver S9 fraction after by SOS/umu assay relative to control; format: toxicity, organism-based; conditions: salmonella enterica subsp. enterica serovar typhimurium, read-out: FC
[11] = Genotoxicity in Salmonella typhimurium TA1535 harboring pSK1002 assessed as survival at 0.063 mg/ml in presence of Sprague-Dawley rat liver S9 fraction after by SOS/umu assay relative to control; format: toxicity, organism-based; conditions: salmonella enterica subsp. enterica serovar typhimurium, read-out: Survival
[12] = Genotoxicity in Salmonella typhimurium TA1535 harboring pSK1002 assessed as umu gene induction at 0.063 mg/ml in presence of Sprague-Dawley rat liver S9 fraction after by SOS/umu assay relative to control; format: toxicity, organism-based; conditions: salmonella enterica subsp. enterica serovar typhimurium, read-out: FC
[13] = Genotoxicity in Salmonella typhimurium TA1535 harboring pSK1002 assessed as survival at 0.031 mg/ml in absence of Sprague-Dawley rat liver S9 fraction after by SOS/umu assay relative to control; format: toxicity, organism-based; conditions: salmonella enterica subsp. enterica serovar typhimurium, read-out: Survival
[14] = Genotoxicity in Salmonella typhimurium TA1535 harboring pSK1002 assessed as umu gene induction at 0.031 mg/ml in absence of Sprague-Dawley rat liver S9 fraction after by SOS/umu assay relative to control; format: toxicity, organism-based; conditions: salmonella enterica subsp. enterica serovar typhimurium, read-out: FC
[15] = Genotoxicity in Salmonella typhimurium TA1535 harboring pSK1002 assessed as survival at 0.031 mg/ml in presence of Sprague-Dawley rat liver S9 fraction after by SOS/umu assay relative to control; format: toxicity, organism-based; conditions: salmonella enterica subsp. enterica serovar typhimurium, read-out: Survival
[16] = Genotoxicity in Salmonella typhimurium TA1535 harboring pSK1002 assessed as umu gene induction at 0.031 mg/ml in presence of Sprague-Dawley rat liver S9 fraction after by SOS/umu assay relative to control; format: toxicity, organism-based; conditions: salmonella enterica subsp. enterica serovar typhimurium, read-out: FC
[17] = Genotoxicity in Salmonella typhimurium TA1535 harboring pSK1002 assessed as survival at 0.016 mg/ml in absence of Sprague-Dawley rat liver S9 fraction after by SOS/umu assay relative to control; format: toxicity, organism-based; conditions: salmonella enterica subsp. enterica serovar typhimurium, read-out: Survival
[18] = Genotoxicity in Salmonella typhimurium TA1535 harboring pSK1002 assessed as umu gene induction at 0.016 mg/ml in absence of Sprague-Dawley rat liver S9 fraction after by SOS/umu assay relative to control; format: toxicity, organism-based; conditions: salmonella enterica subsp. enterica serovar typhimurium, read-out: FC
[19] = Genotoxicity in Salmonella typhimurium TA1535 harboring pSK1002 assessed as survival at 0.016 mg/ml in presence of Sprague-Dawley rat liver S9 fraction after by SOS/umu assay relative to control; format: toxicity, organism-based; conditions: salmonella enterica subsp. enterica serovar typhimurium, read-out: Survival
[20] = Genotoxicity in Salmonella typhimurium TA1535 harboring pSK1002 assessed as umu gene induction at 0.016 mg/ml in presence of Sprague-Dawley rat liver S9 fraction after by SOS/umu assay relative to control; format: toxicity, organism-based; conditions: salmonella enterica subsp. enterica serovar typhimurium, read-out: FC
[21] = Genotoxicity in Salmonella typhimurium TA1535 harboring pSK1002 assessed as survival at 0.008 mg/ml in absence of Sprague-Dawley rat liver S9 fraction after by SOS/umu assay relative to control; format: toxicity, organism-based; conditions: salmonella enterica subsp. enterica serovar typhimurium, read-out: Survival
[22] = Genotoxicity in Salmonella typhimurium TA1535 harboring pSK1002 assessed as umu gene induction at 0.008 mg/ml in absence of Sprague-Dawley rat liver S9 fraction after by SOS/umu assay relative to control; format: toxicity, organism-based; conditions: salmonella enterica subsp. enterica serovar typhimurium, read-out: FC
[23] = Genotoxicity in Salmonella typhimurium TA1535 harboring pSK1002 assessed as survival at 0.008 mg/ml in presence of Sprague-Dawley rat liver S9 fraction after by SOS/umu assay relative to control; format: toxicity, organism-based; conditions: salmonella enterica subsp. enterica serovar typhimurium, read-out: Survival
[24] = Genotoxicity in Salmonella typhimurium TA1535 harboring pSK1002 assessed as umu gene induction at 0.008 mg/ml in presence of Sprague-Dawley rat liver S9 fraction after by SOS/umu assay relative to control; format: toxicity, organism-based; conditions: salmonella enterica subsp. enterica serovar typhimurium, read-out: FC
[25] = Genotoxicity in Salmonella typhimurium TA1535 harboring pSK1002 assessed as survival at 0.004 mg/ml in absence of Sprague-Dawley rat liver S9 fraction after by SOS/umu assay relative to control; format: toxicity, organism-based; conditions: salmonella enterica subsp. enterica serovar typhimurium, read-out: Survival
[26] = Genotoxicity in Salmonella typhimurium TA1535 harboring pSK1002 assessed as umu gene induction at 0.004 mg/ml in absence of Sprague-Dawley rat liver S9 fraction after by SOS/umu assay relative to control; format: toxicity, organism-based; conditions: salmonella enterica subsp. enterica serovar typhimurium, read-out: FC
[27] = Genotoxicity in Salmonella typhimurium TA1535 harboring pSK1002 assessed as survival at 0.004 mg/ml in presence of Sprague-Dawley rat liver S9 fraction after by SOS/umu assay relative to control; format: toxicity, organism-based; conditions: salmonella enterica subsp. enterica serovar typhimurium, read-out: Survival
[28] = Genotoxicity in Salmonella typhimurium TA1535 harboring pSK1002 assessed as umu gene induction at 0.004 mg/ml in presence of Sprague-Dawley rat liver S9 fraction after by SOS/umu assay relative to control; format: toxicity, organism-based; conditions: salmonella enterica subsp. enterica serovar typhimurium, read-out: FC
[29] = Genotoxicity in Salmonella typhimurium TA1535 harboring pSK1002 assessed as survival at 0.002 mg/ml in absence of Sprague-Dawley rat liver S9 fraction after by SOS/umu assay relative to control; format: toxicity, organism-based; conditions: salmonella enterica subsp. enterica serovar typhimurium, read-out: Survival
[30] = Genotoxicity in Salmonella typhimurium TA1535 harboring pSK1002 assessed as umu gene induction at 0.002 mg/ml in absence of Sprague-Dawley rat liver S9 fraction after by SOS/umu assay relative to control; format: toxicity, organism-based; conditions: salmonella enterica subsp. enterica serovar typhimurium, read-out: FC
[31] = Genotoxicity in Salmonella typhimurium TA1535 harboring pSK1002 assessed as survival at 0.002 mg/ml in presence of Sprague-Dawley rat liver S9 fraction after by SOS/umu assay relative to control; format: toxicity, organism-based; conditions: salmonella enterica subsp. enterica serovar typhimurium, read-out: Survival
[32] = Genotoxicity in Salmonella typhimurium TA1535 harboring pSK1002 assessed as umu gene induction at 0.002 mg/ml in presence of Sprague-Dawley rat liver S9 fraction after by SOS/umu assay relative to control; format: toxicity, organism-based; conditions: salmonella enterica subsp. enterica serovar typhimurium, read-out: FC
[33] = Genotoxicity in Salmonella typhimurium TA1535 harboring pSK1002 assessed as survival at 0.001 mg/ml in absence of Sprague-Dawley rat liver S9 fraction after by SOS/umu assay relative to control; format: toxicity, organism-based; conditions: salmonella enterica subsp. enterica serovar typhimurium, read-out: Survival
[34] = Genotoxicity in Salmonella typhimurium TA1535 harboring pSK1002 assessed as umu gene induction at 0.001 mg/ml in absence of Sprague-Dawley rat liver S9 fraction after by SOS/umu assay relative to control; format: toxicity, organism-based; conditions: salmonella enterica subsp. enterica serovar typhimurium, read-out: FC
[35] = Genotoxicity in Salmonella typhimurium TA1535 harboring pSK1002 assessed as survival at 0.001 mg/ml in presence of Sprague-Dawley rat liver S9 fraction after by SOS/umu assay relative to control; format: toxicity, organism-based; conditions: salmonella enterica subsp. enterica serovar typhimurium, read-out: Survival
[36] = Genotoxicity in Salmonella typhimurium TA1535 harboring pSK1002 assessed as umu gene induction at 0.001 mg/ml in presence of Sprague-Dawley rat liver S9 fraction after by SOS/umu assay relative to control; format: toxicity, organism-based; conditions: salmonella enterica subsp. enterica serovar typhimurium, read-out: FC
[37] = Solubility of the compound in DSPC:cholesterol:DSPE-PEG2000-Mal:DOPE-Rho lipid mixture at 250 uM; format: physicochemical
Outline: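 Compound added at 250 µM drug to the initial liposome lipid mixture (10 mM total lipid); precipitation and UV-visible absorbance above 300 nm assessed after encapsulation, removal of unencapsulated material and extraction with 1% w/v SDS in RPMI-A.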

Molecule `O=[N+]([O-])c1ccccc1N1CCN(CCC(O)c2ccc(F)c3ccccc23)CC1` (stereo unspecified) has an IC50 (Plasmodium falciparum [1]) of 2.62 µM, an IC50 (Plasmodium falciparum [2]) of 0.92 µM and a CC50 [3] of 19.9 µM. It also gave a selectivity ratio [4] of 8, a viability at 0.125 mg/ml [5] of 174% and a fold induction at 0.125 mg/ml [6] of 0.5. For the same molecule, the viability at 0.125 mg/ml [7] was 76.2%, the fold induction at 0.125 mg/ml [8] was 1.3 and the viability at 0.063 mg/ml [9] was 118%. It also gave a fold induction at 0.063 mg/ml [10] of 0.8, a viability at 0.063 mg/ml [11] of 63.8% and a fold induction at 0.063 mg/ml [12] of 1.4. The viability at 0.031 mg/ml [13] was 66.8%, the fold induction at 0.031 mg/ml [14] was 1.5 and the viability at 0.031 mg/ml [15] was 63.2%. The fold induction at 0.031 mg/ml [16] was 1.9, the viability at 0.016 mg/ml [17] was 50.6% and the fold induction at 0.016 mg/ml [18] was 2. The viability at 0.016 mg/ml [19] was 64.5%, the fold induction at 0.016 mg/ml [20] was 1.9 and the viability at 0.008 mg/ml [21] was 87.9%. The fold induction at 0.008 mg/ml [22] was 1.7, the viability at 0.008 mg/ml [23] was 89.5% and the fold induction at 0.008 mg/ml [24] was 1. For the same molecule, the viability at 0.004 mg/ml [25] was 106%, the fold induction at 0.004 mg/ml [26] was 0.9 and the viability at 0.004 mg/ml [27] was 92.2%. For the same molecule, the fold induction at 0.004 mg/ml [28] was 1.2, the viability at 0.002 mg/ml [29] was 111% and the fold induction at 0.002 mg/ml [30] was 0.9. For the same molecule, the viability at 0.002 mg/ml [31] was 84.3%, the fold induction at 0.002 mg/ml [32] was 0.7 and the viability at 0.001 mg/ml [33] was 100%. It also gave a fold induction at 0.001 mg/ml [34] of 1.1, a viability at 0.001 mg/ml [35] of 77.8% and a fold induction at 0.001 mg/ml [36] of 1.4.
For `OC(CCN1CCN(C(c2ccccc2)c2ccccc2)CC1)c1ccc2c(c1)OCO2` (stereo unspecified), the IC50 (Plasmodium falciparum [1]) was 1.44 µM, the IC50 (Plasmodium falciparum [2]) was 1.66 µM and the CC50 [3] was 36.1 µM. The selectivity ratio [4] was 25 and the solubility [37] was “Insoluble”.
